In ChEMBL document CHEMBL2203031, “Inhibitors of the NAD(+)-Dependent Protein Desuccinylase and Demalonylase Sirt5” (ACS Med Chem Lett, 2012) one finds IC50 and inhibition data, which are given here for 21 compounds.

For assay [1], the target named is NAD-dependent protein deacylase sirtuin-5, mitochondrial (Homo sapiens, UniProt Q9NXA8). Kind of assay: Inhibition of SIRT5 using ZK(suc)A substrate after 1 hr by homogeneous fluorescence assay. Put shortly:
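Recombinant Sirt5 reacted with 200 µM succinyl-lysine AMC substrate ZK(s)A and 500 µM NAD+ in pH 8.0 Tris buffer (130 mM NaCl, 3 mM KCl, 1 mM MgCl2, 0.1% PEG8000) with DMSO <2%. Ran 1 h at 37 °C, then trypsin for 2 min at 37 °C. Conversion without inhibitor set to 4–10%. Inhibition calculated against DMSO control, at least two independent runs; IC50 from curve fit.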

Assay [2] deals with T1, NAD-dependent protein deacetylase sirtuin-1 (Homo sapiens, UniProt Q96EB6).
T1 sequence (Q96EB6 whole entry): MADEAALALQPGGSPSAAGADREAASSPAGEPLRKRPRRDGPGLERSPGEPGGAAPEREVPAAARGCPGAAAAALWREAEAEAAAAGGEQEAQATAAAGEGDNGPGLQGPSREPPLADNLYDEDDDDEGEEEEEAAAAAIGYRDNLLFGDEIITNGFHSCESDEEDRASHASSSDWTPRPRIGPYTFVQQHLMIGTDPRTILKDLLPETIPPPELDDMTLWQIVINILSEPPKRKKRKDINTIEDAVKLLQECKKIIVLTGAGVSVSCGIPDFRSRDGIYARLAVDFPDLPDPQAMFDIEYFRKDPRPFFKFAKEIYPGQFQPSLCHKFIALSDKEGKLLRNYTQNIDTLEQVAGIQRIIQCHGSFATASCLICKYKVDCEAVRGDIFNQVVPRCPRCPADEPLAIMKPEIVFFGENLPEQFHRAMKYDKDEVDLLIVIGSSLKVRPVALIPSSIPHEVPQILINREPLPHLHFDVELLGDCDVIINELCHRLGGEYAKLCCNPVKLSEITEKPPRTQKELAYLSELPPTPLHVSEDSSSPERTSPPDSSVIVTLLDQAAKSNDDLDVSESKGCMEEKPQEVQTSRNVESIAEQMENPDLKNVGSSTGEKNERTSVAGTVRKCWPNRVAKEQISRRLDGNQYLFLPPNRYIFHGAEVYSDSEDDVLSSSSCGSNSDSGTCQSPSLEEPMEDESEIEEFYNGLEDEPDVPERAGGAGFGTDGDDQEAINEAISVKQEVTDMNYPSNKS
Kind of assay: Inhibition of recombinant SIRT1 using ZMAL substrate after 4 hrs by homogeneous fluorescence assay.

Assay [3] has as its target T2, NAD-dependent protein deacetylase sirtuin-2 (Homo sapiens) (UniProt Q8IXJ6).
T2 sequence (whole entry): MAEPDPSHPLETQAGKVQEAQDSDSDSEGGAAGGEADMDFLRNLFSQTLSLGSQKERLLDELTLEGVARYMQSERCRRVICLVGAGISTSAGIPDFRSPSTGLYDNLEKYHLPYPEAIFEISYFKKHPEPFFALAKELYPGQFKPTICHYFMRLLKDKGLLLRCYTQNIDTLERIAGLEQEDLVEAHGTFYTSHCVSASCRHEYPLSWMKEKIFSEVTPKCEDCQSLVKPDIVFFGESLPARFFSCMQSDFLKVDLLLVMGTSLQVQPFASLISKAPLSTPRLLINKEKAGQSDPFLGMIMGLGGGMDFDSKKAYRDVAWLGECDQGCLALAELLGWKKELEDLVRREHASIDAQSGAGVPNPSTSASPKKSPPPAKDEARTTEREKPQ
Put plainly: Inhibition of recombinant SIRT2 using ZMAL substrate at 50 uM after 4 hrs by homogeneous fluorescence assay. A digest of the protocol: (§1)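 Recombinant Sirt1, Sirt2 or Sirt3 incubated with 10.5 µM ZMAL and 500 µM NAD+ in pH 8.0 Tris buffer (137 mM NaCl, 2.7 mM KCl, 1 mM MgCl2) containing 5% DMSO. Ran 4 h at 37 °C, then trypsin developer with 8 mM nicotinamide for 20 min at 37 °C. Fluorescence at Ex 390/Em 460 nm. Conversion without inhibitor held at 10–30%. Inhibition calculated versus DMSO control, at least three independent runs; IC50 by curve fitting.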

Assay [4] has as its target T3, NAD-dependent protein deacetylase sirtuin-3, mitochondrial (Homo sapiens) (UniProt Q9NTG7).
T3 sequence (whole entry): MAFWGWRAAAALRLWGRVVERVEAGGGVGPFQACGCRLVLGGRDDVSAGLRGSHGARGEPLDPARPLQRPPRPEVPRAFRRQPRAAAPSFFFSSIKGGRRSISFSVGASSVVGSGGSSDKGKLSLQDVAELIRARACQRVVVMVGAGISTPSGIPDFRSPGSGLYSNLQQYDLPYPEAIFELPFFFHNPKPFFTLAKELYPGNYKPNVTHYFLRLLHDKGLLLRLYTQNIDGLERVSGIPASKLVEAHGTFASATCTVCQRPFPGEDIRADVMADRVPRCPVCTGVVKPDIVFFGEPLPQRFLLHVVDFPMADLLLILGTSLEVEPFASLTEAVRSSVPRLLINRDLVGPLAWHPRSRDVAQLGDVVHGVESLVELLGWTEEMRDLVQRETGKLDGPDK
Put plainly: Inhibition of recombinant SIRT3 using ZMAL substrate at 50 uM after 4 hrs by homogeneous fluorescence assay. Put shortly: as §1

Assay [5] addresses T4, NAD-dependent protein deacetylase sirtuin-2 (Homo sapiens, UniProt Q8IXJ6).
T4 sequence (Q8IXJ6 whole entry): T2 sequence (whole entry)
Kind of assay: Inhibition of recombinant SIRT2 using ZMAL substrate after 4 hrs by homogeneous fluorescence assay.

Assay [6] deals with T5, NAD-dependent protein deacetylase sirtuin-3, mitochondrial (Homo sapiens, UniProt Q9NTG7).
T5 sequence (Q9NTG7 whole entry): T3 sequence (whole entry)
Kind of assay: Inhibition of recombinant SIRT3 using ZMAL substrate after 4 hrs by homogeneous fluorescence assay.

Activity calls are given as the source filed them. The calls are words filed in the database; no cut-off is given here.

Sequence of NAD-dependent protein deacylase sirtuin-5, mitochondrial (Q9NXA8 whole entry): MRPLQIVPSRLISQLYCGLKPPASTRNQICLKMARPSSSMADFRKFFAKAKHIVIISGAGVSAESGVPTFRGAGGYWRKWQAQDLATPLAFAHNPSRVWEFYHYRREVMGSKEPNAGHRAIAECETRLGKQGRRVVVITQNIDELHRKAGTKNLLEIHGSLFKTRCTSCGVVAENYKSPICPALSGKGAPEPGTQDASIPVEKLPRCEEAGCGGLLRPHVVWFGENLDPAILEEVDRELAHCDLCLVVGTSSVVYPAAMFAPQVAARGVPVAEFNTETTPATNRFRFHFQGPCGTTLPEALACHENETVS

Usually IC50 stands for the concentration needed to halve the response being measured. In the case of `CS(=O)(=O)O.Cn1cc(C2=C(c3cn(CCCSC(=N)N)c4ccccc34)C(=O)NC2=O)c2ccccc21`, the IC50 result in assay [1] is “Not Active”.

A word on the inhibition: it is the share of the control response that was lost under treatment. On to `O=C1NC(=S)NC(=O)C1=Cc1cn(Cc2ccccc2)c2ccccc12`, for which the values for the IC50 in assay [2] (read-out: IC50) and in assay [1] (read-out: IC50) were 28.4 µM and 16.6 µM, respectively. Moreover, in assay [3], the inhibition is 20%.

For `O=C1NC(=S)NC(=O)C1=Cc1ccc(-c2cccc(Cl)c2Cl)o1`, the figures for the IC50 in assay [2] (read-out: IC50), in assay [1] (read-out: IC50) and in assay [5] were 3.4 µM, 3.6 µM and 10.4 µM, respectively. Further, the inhibition in assay [4] is 30%.

Regarding `NC(=O)C1CCCc2c1[nH]c1ccc(Cl)cc21` (stereo not given), the IC50 result in assay [1] was “Not Active”.

As for `O=C1CC(c2ccccc2)c2c(ccc3cc(Br)ccc23)O1` (stereo not given), the IC50 entry is “Not Active” in assay [2], “Not Active” in assay [1], “Not Active” in assay [6] and 1 µM in assay [5].

Consider `Cc1ccc(C(=O)Nc2ccc(S(=O)(=O)O)c3cc(S(=O)(=O)O)cc(S(=O)(=O)O)c23)cc1NC(=O)c1cccc(NC(=O)Nc2cccc(C(=O)Nc3cc(C(=O)Nc4ccc(S(=O)(=O)O)c5cc(S(=O)(=O)O)cc(S(=O)(=O)O)c45)ccc3C)c2)c1` [SURAMIN], for which the IC50 result in assay [6] is “Not Active”; in assay [5], 1.1 µM.

In the case of `CC(NC(=O)c1ccccc1/N=C/c1c(O)ccc2ccccc12)c1ccccc1` (stereo not given) [SIRTINOL], the inhibition in assay [4] turned out to be 24%. Besides, the IC50 in assay [1] (read-out: IC50) worked out at 48.9 µM.

As to `C=CCN1C(=O)/C(=C/c2ccc(OCc3ccccc3)cc2)C(=O)NC1=S`, the IC50 in assay [2] (read-out: IC50) is 36.8 µM; in assay [1] (read-out: IC50), 67.3 µM. The inhibition in assay [4] is 13%. Further, in assay [3], the inhibition result is “inactive”.

As to `O=c1[nH]c(=S)[nH]c(-c2ccccc2)c1Cc1c(O)ccc2ccccc12` [CAMBINOL], in assay [1] (read-out: IC50), the IC50 was 42.5 µM.

With `C=CCN1C(=O)/C(=C/c2ccc(-c3cccc(Cl)c3Cl)o2)C(=O)NC1=S`, the values for the IC50 in assay [2] (read-out: IC50), in assay [1] (read-out: IC50) and in assay [5] were 5.3 µM, 2.3 µM and 9.7 µM, respectively. Further, in assay [4], the inhibition turned out to be 41%.

For the compound `CN1C(=O)/C(=C/c2ccc(OCc3ccccc3)cc2)C(=O)NC1=S`, the IC50 is 56.5 µM in assay [2] (read-out: IC50), 17.8 µM in assay [1] (read-out: IC50) and 10 µM in assay [5]. Besides, the inhibition in assay [4] was 22%.

Turning to `CCN1C(=O)/C(=C/c2c[nH]c3ccccc23)C(=O)NC1=S`, the IC50 in assay [2] (read-out: IC50) came out at 89.3 µM; in assay [1] (read-out: IC50), 55.9 µM. The inhibition result in assay [4] is “inactive”. Also, the inhibition in assay [3] is 10%.

Take `O=C1NC(=S)NC(=O)C1=Cc1ccc(OCc2ccc(Br)cc2)cc1`: the IC50 in assay [2] (read-out: IC50) was determined as 9.9 µM; in assay [1] (read-out: IC50), 6.2 µM; in assay [5], 3.4 µM.

For `COc1ccc2c(C=C3C(=O)NC(=S)NC3=O)cccc2c1`, the results for the IC50 in assay [2] (read-out: IC50), in assay [1] (read-out: IC50) and in assay [5] were 6 µM, 22.4 µM and 11.7 µM, respectively.

Consider `O=C1NC(=S)NC(=O)C1=Cc1ccc(OCc2ccccc2)cc1`, for which the IC50 in assay [2] (read-out: IC50) is 10.5 µM; in assay [1] (read-out: IC50), 12.6 µM; in assay [5] it was 9.8 µM.

As for `CC(C)c1ccc(C=C2C(=O)NC(=S)NC2=O)cc1`, the IC50 in assay [2] (read-out: IC50) turned out to be 12.4 µM; in assay [1] (read-out: IC50), 39.4 µM; in assay [5], 14.7 µM. In addition, in assay [4], the inhibition stood at 13%.

Consider `CCN1C(=O)/C(=C/c2ccc(OCc3ccccc3)cc2)C(=O)NC1=S`, for which the results for the IC50 in assay [2] (read-out: IC50), in assay [1] (read-out: IC50) and in assay [5] were 53.2 µM, 12.9 µM and 14.4 µM, respectively. In addition, in assay [4], the inhibition turned out to be 25%.

For `COc1cc(C=C2C(=O)NC(=S)NC2=O)ccc1OCc1ccccc1Cl`, the IC50 in assay [2] (read-out: IC50) worked out at 6.7 µM; in assay [1] (read-out: IC50), 12.4 µM; in assay [5], 7.5 µM.

Take `O=C1NC(=S)NC(=O)C1=Cc1ccc(-c2ccccc2)cc1`: the concentration for half-maximal inhibition (IC50) in assay [2] (read-out: IC50) was 50.5 µM; in assay [1] (read-out: IC50), 30 µM; in assay [6] (read-out: IC50), 40.3 µM.

Turning to `CN1C(=O)/C(=C/c2c[nH]c3ccccc23)C(=O)NC1=S`, the IC50 in assay [2] (read-out: IC50) worked out at 42.4 µM; in assay [1] (read-out: IC50), 27 µM. The inhibition was 17% in assay [4] and 20% in assay [3].

Take `O=C1NC(=S)NC(=O)C1=Cc1c[nH]c2ccccc12`: the IC50 in assay [2] (read-out: IC50) is 5.9 µM; in assay [1] (read-out: IC50), 46.5 µM; in assay [5], 20.3 µM. In addition, the inhibition in assay [4] worked out at 14%.
